Calls of active or inactive are those of the source. No cut-off for these calls is given here.
What was measured:
Leishmania donovani [1] = test: Effect on total membrane fatty acid composition in Leishmania donovani LV9 promastigotes assessed by measuring unsaturated fatty acids at 10 uM; assay type: functional
Procedure, shortened: (§1)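 Log-phase LV9 wild-type promastigotes were exposed to HePC for 48 h before harvest, in 1 liter of medium 199 at 26°C. Washed whole-cell pellets served as total membranes. Fatty acids were analysed by gas chromatography as methyl esters and expressed as % of total fatty acids (mean ± SD, n = 3).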

Leishmania donovani [2] = test: Effect on total membrane sterol composition in Leishmania donovani LV9 promastigotes assessed by measuring cholesterol content at 10 uM; assay type: functional
Procedure, shortened: (§2)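 LV9 promastigotes (wild type, 26°C, 1 liter shaken culture) were exposed to HePC for 48 h before harvest. Total membranes were extracted in dichloromethane-methanol 2:1 for 24 h at 4°C, then saponified with 30% KOH/methanol at 80°C for 2 h. Sterols were extracted into hexane, converted to TMS ethers with BSTFA (80°C, 1 h) and analysed by GC-MS with EI at 70 eV. Results are given as % total sterol, n = 3.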

Leishmania donovani [3] = test: Effect on total membrane sterol composition in Leishmania donovani LV9 promastigotes assessed by measuring stigmasta-7,24(24')-dien-3beta-ol content at 10 uM; assay type: functional; procedure, shortened: as §2
Leishmania donovani [4] = test: Effect on total membrane sterol composition in Leishmania donovani LV9 promastigotes assessed by measuring total C24 alkyl sterol content at 10 uM; assay type: functional; procedure, shortened: as §2
Leishmania donovani [5] = test: Effect on total membrane sterol composition in Leishmania donovani LV9 promastigotes assessed by measuring 4-alpha,-14alpha-Dimethylergosta-8,24(24')-dien-3beta-ol content at 10 uM; assay type: functional; procedure, shortened: as §2
Leishmania donovani [6] = test: Effect on total membrane sterol composition in Leishmania donovani LV9 promastigotes assessed by measuring 4,4alpha-Dimethylergosta-8,24(24')-dien-3beta-ol content at 10 uM; assay type: functional; procedure, shortened: as §2
Leishmania donovani [7] = test: Effect on total membrane fatty acid composition in Leishmania donovani LV9 promastigotes assessed by measuring 9-octadecenoate fatty acid at 10 uM; assay type: functional; procedure, shortened: as §1
Leishmania donovani [8] = test: Effect on total membrane sterol composition in Leishmania donovani LV9 promastigotes assessed as reduction in total C24 alkyl sterol content; assay type: functional; design: scale not given: the % may be the effect or the level left; procedure, shortened: as §2
Leishmania donovani [9] = test: Effect on total membrane sterol composition in Leishmania donovani LV9 promastigotes assessed by measuring cholesta-5,7,24-trien-3beta-ol content at 10 uM; assay type: functional; procedure, shortened: as §2
Leishmania donovani [10] = test: Effect on plasma membrane phospholipid composition in wild type Leishmania donovani LV9 assessed as increase in phosphatidyl ethanolamine at 10 uM after 48 hrs; assay type: functional
Procedure, shortened: (§3)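 Wild-type LV9 promastigotes grown at 26°C with shaking, starting at 10^6/ml in 1 liter of medium 199 with 10% FCS. HePC in aqueous solution was added 48 h before harvest at late log phase. Cells were washed in TBS and lysed by freeze-thaw; a 2,100 × g pellet gave the plasma membrane-enriched fraction. Lipids were extracted with chloroform/methanol and phospholipids analysed by HPLC (PVA-sil column, light-scattering detection). n = 3.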

Leishmania donovani [11] = test: Effect on total membrane fatty acid composition in Leishmania donovani LV9 promastigotes assessed by measuring 9-hexadecenoate fatty acid at 10 uM; assay type: functional; procedure, shortened: as §1
Leishmania donovani [12] = test: Effect on phospholipid composition in HePC-resistant Leishmania donovani at 10 uM; assay type: functional, organism-based
Procedure, shortened: (§4)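 HePC-resistant L. donovani LV9 promastigotes were kept under 40 μM HePC in medium 199 with 10% inactivated FCS, HEPES, adenosine, hemin and gentamicin at 26°C in the dark, then exposed to added HePC. Cells were harvested in late log phase and washed in cold TBS. Lipids from total and plasma-membrane-enriched fractions were extracted with chloroform/methanol. Phospholipids were quantified by HPLC on a PVA-sil column with evaporative light scattering detection.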

Leishmania donovani [13] = test: Effect on total membrane phospholipid composition in wild type Leishmania donovani LV9 assessed as decrease in phosphatidyl choline at 10 uM after 48 hrs; assay type: functional; design: scale not given: the % may be the effect or the level left
Procedure, shortened: (§5)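 Wild-type LV9 promastigotes were cultured in 1 liter of supplemented medium 199 at 26°C with shaking. HePC (aqueous) was added 48 h before harvest at late log phase. After TBS washes, the whole-cell pellet was taken as total membranes. Lipids were extracted with chloroform/methanol and phospholipids profiled by HPLC on a PVA-sil column with evaporative light-scattering detection. n = 3.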

Leishmania donovani [14] = test: Effect on total membrane phospholipid composition in wild type Leishmania donovani LV9 assessed as increase in phosphatidyl ethanolamine at 10 uM after 48 hrs; assay type: functional; procedure, shortened: as §5
Leishmania donovani [15] = test: Effect on total membrane sterol composition in Leishmania donovani LV9 promastigotes assessed by measuring ergosta-5,7,22,24(24')-tetraen-3beta-ol content at 10 uM; assay type: functional; procedure, shortened: as §2
Leishmania donovani [16] = test: Effect on total membrane sterol composition in Leishmania donovani LV9 promastigotes assessed by measuring ergosterol content at 10 uM; assay type: functional; procedure, shortened: as §2
Leishmania donovani [17] = test: Effect on total membrane sterol composition in Leishmania donovani LV9 promastigotes assessed by measuring ergosta-7,24(24')-dien-3beta-ol content at 10 uM; assay type: functional; procedure, shortened: as §2
Leishmania donovani [18] = test: Effect on total membrane fatty acid composition in Leishmania donovani LV9 promastigotes assessed as decrease in C16 fatty acid content at 10 uM; assay type: functional; design: scale not given: the % may be the effect or the level left; procedure, shortened: as §1
Leishmania donovani [19] = test: Effect on total membrane sterol composition in Leishmania donovani LV9 promastigotes assessed by measuring 14-alpha-Methylergosta-5,7,24(24')-trien-3beta-ol content at 10 uM; assay type: functional; procedure, shortened: as §2
Leishmania donovani [20] = test: Effect on total membrane sterol composition in Leishmania donovani LV9 promastigotes assessed by measuring 14-alpha-Methylcholesta-8,24-dien-3beta-ol content at 10 uM; assay type: functional; procedure, shortened: as §2
Leishmania donovani [21] = test: Effect on total membrane sterol composition in Leishmania donovani LV9 promastigotes assessed by measuring 4-alpha,14alpha-Dimethylcholesta-8,24-dien-3beta-ol content at 10 uM; assay type: functional; procedure, shortened: as §2
Leishmania donovani [22] = test: Effect on total membrane sterol composition in Leishmania donovani LV9 promastigotes assessed by measuring 24-Methylenedihydrolanosterol content at 10 uM; assay type: functional; design: scale not given: the % may be the effect or the level left; procedure, shortened: as §2
Leishmania donovani [23] = test: Effect on total membrane fatty acid composition in Leishmania donovani LV9 promastigotes assessed by measuring hexadecanoate fatty acid at 10 uM; assay type: functional; procedure, shortened: as §1
Leishmania donovani [24] = test: Effect on total membrane sterol composition in Leishmania donovani LV9 promastigotes assessed by measuring 4,4alpha-Dimethylcholesta-8,24-dien-3beta-ol content at 10 uM; assay type: functional; procedure, shortened: as §2
Leishmania donovani [25] = test: Effect on total membrane sterol composition in Leishmania donovani LV9 promastigotes assessed by measuring 14-alpha-Methylcholesta-5,7,24-trien-3beta-ol content at 10 uM; assay type: functional; procedure, shortened: as §2
Leishmania donovani [26] = test: Effect on phospholipid composition in HePC-resistant Leishmania donovani at 1 uM; assay type: functional, organism-based; procedure, shortened: as §4
Leishmania donovani [27] = test: Effect on total membrane sterol composition in Leishmania donovani LV9 promastigotes assessed by measuring 14-alpha-Methylergosta-8,24(24')-dien-3beta-ol content at 10 uM; assay type: functional; procedure, shortened: as §2
Leishmania donovani [28] = test: Effect on total membrane fatty acid composition in Leishmania donovani LV9 promastigotes assessed by measuring tetradecanoate fatty acid at 10 uM; assay type: functional; procedure, shortened: as §1
Leishmania donovani [29] = test: Effect on total membrane fatty acid composition in Leishmania donovani LV9 promastigotes assessed by measuring dodecanoate fatty acid at 10 uM; assay type: functional; procedure, shortened: as §1
Leishmania donovani [30] = test: Effect on total membrane sterol composition in Leishmania donovani LV9 promastigotes assessed by measuring ergosta-5,7,24(24')-trien-3beta-ol content at 10 uM; assay type: functional; procedure, shortened: as §2
Leishmania donovani [31] = test: Growth inhibition of wild type Leishmania donovani LV9 at 10 uM after 48 hrs; assay type: functional; conditions: LV9, 48 h
Procedure, shortened: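 Promastigotes were grown in medium 199 with 10% heat-inactivated FCS, HEPES, adenosine, hemin and gentamicin at 26°C in the dark. HePC was tested at 20, 10, 5, 2.5 and 1.25 μM. Cells were counted microscopically at 24, 48 and 72 h. n = 3.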

Leishmania donovani [32] = test: Effect on total membrane sterol composition in Leishmania donovani LV9 promastigotes assessed by measuring ergosta-7,22-dien-3beta-ol content at 10 uM; assay type: functional; procedure, shortened: as §2
Leishmania donovani [33] = test: Effect on total membrane fatty acid composition in Leishmania donovani LV9 promastigotes assessed by measuring octadecanoate fatty acid at 10 uM; assay type: functional; procedure, shortened: as §1
Leishmania donovani [34] = test: Effect on plasma membrane phospholipid composition in wild type Leishmania donovani LV9 assessed as decrease in phosphatidyl choline at 10 uM after 48 hrs; assay type: functional; design: scale not given: the % may be the effect or the level left; procedure, shortened: as §3

CCCCCCCCCCCCCCCCOP(=O)([O-])OCC[N+](C)(C)C [MILTEFOSINE]
Activity (Leishmania donovani [1]): 52% | Activity (Leishmania donovani [2]): 61.2% | Activity (Leishmania donovani [3]): 0.3% | Activity (Leishmania donovani [4]): 36.6% | Activity (Leishmania donovani [5]): 0.2% | Activity (Leishmania donovani [6]): 0.7% | Activity (Leishmania donovani [7]): 34.22% | Activity (Leishmania donovani [8]): 43% | Activity (Leishmania donovani [9]): 3.2% | Activity (Leishmania donovani [10]): 25% | Activity (Leishmania donovani [11]): 1.56% | Activity (Leishmania donovani [12]): inactive | Activity (Leishmania donovani [13]): 42% | Activity (Leishmania donovani [14]): 19% | Activity (Leishmania donovani [15]): 1.6% | Activity (Leishmania donovani [16]): 26.3% | Activity (Leishmania donovani [17]): 0.4% | Activity (Leishmania donovani [18]): 41% | Activity (Leishmania donovani [19]): 0.3% | Activity (Leishmania donovani [20]): 0.2% | Activity (Leishmania donovani [21]): 0.2% | Activity (Leishmania donovani [22]): 1.4% | Activity (Leishmania donovani [23]): 4.8% | Activity (Leishmania donovani [24]): 0.2% | Activity (Leishmania donovani [25]): 0.1% | Activity (Leishmania donovani [26]): inactive | Activity (Leishmania donovani [27]): 0.3% | Activity (Leishmania donovani [28]): 3.85% | Activity (Leishmania donovani [29]): 1.84% | Activity (Leishmania donovani [30]): 5.1% | inhibition at 10 µM (Leishmania donovani [31]): 66% | Activity (Leishmania donovani [32]): 0.2% | Activity (Leishmania donovani [33]): 22.33% | Activity (Leishmania donovani [34]): 47%

From ChEMBL document CHEMBL1147093, “Miltefosine affects lipid metabolism in Leishmania donovani promastigotes” (2007)
